ChEMBL document CHEMBL1155082, “Chemo-enzymatic synthesis of a series of 2,4-syn-functionalized (S)-glutamate analogues: new insight into the structure-activity relation of ionotropic glutamate receptor subtypes 5, 6, and 7” (J Med Chem, 2008)

Columns and labels:
Glutamate NMDA receptor = assay: Displacement of [3H]CGP 39653 from NMDA receptor in rat synaptosomes; type: subcellular, Brain
[1] = Displacement of [3H]AMPA from AMPA receptor in rat synaptosomes; type: subcellular, Brain
[2] = Displacement of [3H]KA from KA receptor in rat synaptosomes; type: subcellular, Brain
Escherichia coli [3] = assay: Activity at Escherichia coli JM103 aspartate aminotransferase relative to alpha-ketoglutarate
Outline: (§1)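 E. coli AAT purified from overexpressing JM103 carrying pUC119-aspC. Run at 25 °C in 0.1 M potassium phosphate pH 7.6 with 40 mM Asp, 0.2 mM NADH, 0.1-10 mM ketoacid substrate, 0.05 UI AAT and 2 UI malic dehydrogenase coupling. Rates taken from linear OD decay at 340 nm. Kinetic parameters and standard errors from Hanes-Woolf plot by least squares.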

Escherichia coli [4] = assay: Activity at Escherichia coli JM103 aspartate aminotransferase; outline: as §1
[5] = target: Glutamate receptor ionotropic, kainate 1 (Rattus norvegicus, UniProt P22756); assay: Displacement of [3H]SYM2081 from rat recombinant iGluR5
Chain of Glutamate receptor ionotropic, kainate 1 (P22756 whole entry): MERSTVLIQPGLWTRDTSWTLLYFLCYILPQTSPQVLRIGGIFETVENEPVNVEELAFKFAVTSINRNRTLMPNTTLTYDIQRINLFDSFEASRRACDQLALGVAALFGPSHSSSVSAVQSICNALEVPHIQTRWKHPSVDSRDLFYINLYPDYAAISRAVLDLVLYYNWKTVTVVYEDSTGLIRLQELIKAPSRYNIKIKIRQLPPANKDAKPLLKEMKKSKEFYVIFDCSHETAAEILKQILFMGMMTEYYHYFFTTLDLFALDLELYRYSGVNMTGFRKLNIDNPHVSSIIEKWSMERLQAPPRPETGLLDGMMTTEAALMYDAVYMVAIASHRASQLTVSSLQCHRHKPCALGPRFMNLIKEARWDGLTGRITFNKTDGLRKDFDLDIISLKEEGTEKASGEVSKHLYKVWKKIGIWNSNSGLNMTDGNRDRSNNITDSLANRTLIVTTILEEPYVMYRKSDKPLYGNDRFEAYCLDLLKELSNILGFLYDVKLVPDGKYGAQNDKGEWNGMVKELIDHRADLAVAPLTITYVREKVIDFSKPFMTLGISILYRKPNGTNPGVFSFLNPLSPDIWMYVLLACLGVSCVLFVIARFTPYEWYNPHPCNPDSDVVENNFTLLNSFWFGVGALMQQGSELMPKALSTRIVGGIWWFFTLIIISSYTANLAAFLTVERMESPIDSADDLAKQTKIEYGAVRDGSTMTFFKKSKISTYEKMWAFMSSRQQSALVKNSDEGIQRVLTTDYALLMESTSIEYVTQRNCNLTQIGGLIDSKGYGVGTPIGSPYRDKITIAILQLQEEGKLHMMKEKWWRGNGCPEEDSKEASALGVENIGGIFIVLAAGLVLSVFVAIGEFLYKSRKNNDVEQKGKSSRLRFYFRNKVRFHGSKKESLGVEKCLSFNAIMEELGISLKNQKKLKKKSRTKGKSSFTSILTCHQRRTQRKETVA

[6] = target: Metabotropic glutamate receptor 1 (Rattus norvegicus, UniProt P23385); assay: Activity at rat mGluR1 expressed in HEK293 cells assessed as calcium mobilization by FLIPR; type: functional, cell-based
Chain of Metabotropic glutamate receptor 1 (P23385 whole entry): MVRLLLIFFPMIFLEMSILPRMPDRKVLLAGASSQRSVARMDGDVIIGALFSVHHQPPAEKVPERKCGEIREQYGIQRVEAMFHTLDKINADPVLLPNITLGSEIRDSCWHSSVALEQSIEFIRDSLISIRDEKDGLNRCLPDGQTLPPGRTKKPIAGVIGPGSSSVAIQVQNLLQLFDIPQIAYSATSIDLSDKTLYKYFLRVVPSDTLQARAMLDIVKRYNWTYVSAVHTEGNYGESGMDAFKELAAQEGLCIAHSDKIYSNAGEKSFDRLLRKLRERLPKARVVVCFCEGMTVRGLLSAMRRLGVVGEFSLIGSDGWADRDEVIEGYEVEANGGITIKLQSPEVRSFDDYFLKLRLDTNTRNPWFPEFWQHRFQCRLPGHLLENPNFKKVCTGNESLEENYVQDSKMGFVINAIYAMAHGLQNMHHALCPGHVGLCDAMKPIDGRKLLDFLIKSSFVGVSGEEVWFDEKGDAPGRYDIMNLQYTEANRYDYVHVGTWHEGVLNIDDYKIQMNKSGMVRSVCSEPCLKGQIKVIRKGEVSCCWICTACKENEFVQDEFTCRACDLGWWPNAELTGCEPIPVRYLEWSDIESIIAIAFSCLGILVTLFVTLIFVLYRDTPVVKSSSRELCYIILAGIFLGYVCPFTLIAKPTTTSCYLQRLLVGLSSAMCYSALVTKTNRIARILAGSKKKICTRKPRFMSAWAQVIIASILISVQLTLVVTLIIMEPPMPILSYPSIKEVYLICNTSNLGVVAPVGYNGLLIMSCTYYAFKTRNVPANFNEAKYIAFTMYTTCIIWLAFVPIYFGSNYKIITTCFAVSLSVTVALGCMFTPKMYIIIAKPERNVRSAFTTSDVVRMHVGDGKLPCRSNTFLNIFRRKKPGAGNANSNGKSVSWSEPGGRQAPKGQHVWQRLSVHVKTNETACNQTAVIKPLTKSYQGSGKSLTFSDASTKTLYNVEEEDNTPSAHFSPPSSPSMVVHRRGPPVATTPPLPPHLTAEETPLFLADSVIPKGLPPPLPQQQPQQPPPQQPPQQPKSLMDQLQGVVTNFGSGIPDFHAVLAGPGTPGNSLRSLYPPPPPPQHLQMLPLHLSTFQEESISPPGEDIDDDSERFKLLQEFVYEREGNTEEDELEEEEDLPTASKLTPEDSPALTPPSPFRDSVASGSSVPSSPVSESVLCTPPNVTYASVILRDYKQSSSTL
Outline: (§2)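 Rat receptor cDNA transiently transfected into HEK293 (Lipofectamine Plus), seeded 24 h later, assayed next day. Cells loaded with 3 µM Fluo-4/0.01% pluronic in HEPES-buffered HBSS pH 7.4 with BSA and 2.5 mM probenecid, 1 h, 37 °C. Glutamate at EC80 or EC10 added with compound. FLIPR read over 3 min at room temperature. Maximum fluorescence change fitted by Hill equation.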

[7] = target: Metabotropic glutamate receptor 4 (Homo sapiens, UniProt Q14833); assay: Activity at mGluR4 assessed as calcium mobilization by FLIPR; type: functional
Chain of Metabotropic glutamate receptor 4 (Q14833 whole entry): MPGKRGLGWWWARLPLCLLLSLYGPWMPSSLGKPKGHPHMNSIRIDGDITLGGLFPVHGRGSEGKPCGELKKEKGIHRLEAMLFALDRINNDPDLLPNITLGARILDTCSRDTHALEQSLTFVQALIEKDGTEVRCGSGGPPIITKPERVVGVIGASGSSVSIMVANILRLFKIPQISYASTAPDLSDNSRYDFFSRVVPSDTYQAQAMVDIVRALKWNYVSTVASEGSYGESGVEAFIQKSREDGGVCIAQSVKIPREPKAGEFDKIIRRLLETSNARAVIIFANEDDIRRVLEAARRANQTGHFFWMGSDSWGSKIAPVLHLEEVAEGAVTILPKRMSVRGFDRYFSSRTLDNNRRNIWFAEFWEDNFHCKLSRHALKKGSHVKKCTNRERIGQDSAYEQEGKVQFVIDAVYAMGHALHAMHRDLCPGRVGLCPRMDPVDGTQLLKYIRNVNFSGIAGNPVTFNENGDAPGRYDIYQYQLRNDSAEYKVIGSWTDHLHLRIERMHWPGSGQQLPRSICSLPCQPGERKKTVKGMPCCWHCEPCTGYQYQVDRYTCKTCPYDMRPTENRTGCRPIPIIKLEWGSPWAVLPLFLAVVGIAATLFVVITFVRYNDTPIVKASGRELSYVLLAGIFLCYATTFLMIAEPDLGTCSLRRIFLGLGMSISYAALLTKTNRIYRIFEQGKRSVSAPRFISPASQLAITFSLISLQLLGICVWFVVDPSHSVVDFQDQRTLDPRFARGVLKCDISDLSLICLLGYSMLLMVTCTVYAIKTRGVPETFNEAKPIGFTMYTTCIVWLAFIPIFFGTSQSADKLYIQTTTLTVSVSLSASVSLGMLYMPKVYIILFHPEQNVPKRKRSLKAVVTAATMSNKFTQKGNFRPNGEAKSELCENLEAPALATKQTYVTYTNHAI

[8] = target: Glutamate receptor ionotropic, kainate 2 (Rattus norvegicus, UniProt P42260); assay: Displacement of [3H]SYM2081 from rat recombinant iGluR6
Chain of Glutamate receptor ionotropic, kainate 2 (P42260 whole entry): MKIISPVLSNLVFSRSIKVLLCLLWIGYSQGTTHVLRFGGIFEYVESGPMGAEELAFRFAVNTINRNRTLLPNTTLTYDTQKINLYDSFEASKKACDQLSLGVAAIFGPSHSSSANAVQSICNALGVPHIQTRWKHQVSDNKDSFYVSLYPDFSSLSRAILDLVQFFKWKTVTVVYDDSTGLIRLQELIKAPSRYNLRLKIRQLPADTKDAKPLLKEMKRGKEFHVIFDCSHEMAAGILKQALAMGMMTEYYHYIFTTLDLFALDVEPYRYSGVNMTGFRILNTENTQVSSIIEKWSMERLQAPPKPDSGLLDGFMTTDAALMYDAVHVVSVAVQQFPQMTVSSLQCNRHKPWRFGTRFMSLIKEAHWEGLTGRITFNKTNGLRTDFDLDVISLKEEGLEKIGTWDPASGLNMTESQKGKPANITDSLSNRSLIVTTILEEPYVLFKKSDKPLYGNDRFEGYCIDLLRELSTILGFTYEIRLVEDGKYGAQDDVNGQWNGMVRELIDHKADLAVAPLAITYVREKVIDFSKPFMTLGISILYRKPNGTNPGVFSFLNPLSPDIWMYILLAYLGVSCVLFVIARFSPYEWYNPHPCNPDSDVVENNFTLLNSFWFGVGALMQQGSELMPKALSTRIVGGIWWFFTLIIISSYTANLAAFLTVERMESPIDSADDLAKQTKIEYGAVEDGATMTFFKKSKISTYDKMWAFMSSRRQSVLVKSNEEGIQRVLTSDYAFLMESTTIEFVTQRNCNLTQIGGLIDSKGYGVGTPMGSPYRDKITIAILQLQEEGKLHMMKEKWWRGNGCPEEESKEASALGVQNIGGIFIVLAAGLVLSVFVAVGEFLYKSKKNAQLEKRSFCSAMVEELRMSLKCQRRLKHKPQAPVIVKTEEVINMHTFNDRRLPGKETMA

[9] = target: T1, Metabotropic glutamate receptor 2 (Rattus norvegicus, UniProt P31421); assay: Displacement of [3H][…] from rat mGluR2 expressed in CHO cells by SPA; type: cell-based
Outline: (§3)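 Membranes from transiently transfected CHO cells harvested 48 h post-transfection, protein by Bradford, stored at -80 °C. SPA binding at 10 µg protein/well in 50 mM Tris-HCl pH 7.0 with 2 mM MgCl2, 2 nM [3H]LY341495 and WGA-SPA beads. Incubated 45 min on ice, then overnight at 4 °C. Nonspecific binding with 10 µM LY341495. Ki by Cheng-Prusoff.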

[10] = target: T1, Metabotropic glutamate receptor 2; assay: Activity at rat mGluR2 expressed in CHO cells assessed as calcium mobilization by FLIPR; type: functional, cell-based
Outline: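 Rat mGluR2 cDNA co-transfected 8:2 with C. elegans GR Qi3 chimera cDNA into CHO cells (Lipofectamine Plus, 10 µg DNA/~7×10^6 cells). Fluo-4 loading for 1 h at 37 °C. Stimulation with EC80 or EC10 glutamate plus compound. FLIPR maximum fluorescence change over 3 min at room temperature, baseline-subtracted, fitted by Hill equation.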

[11] = target: Metabotropic glutamate receptor 5 (Rattus norvegicus, UniProt P31424); assay: Activity at rat mGluR5 expressed in HEK293 cells assessed as calcium mobilization by FLIPR; type: functional, cell-based; outline: as §2
[12] = target: Metabotropic glutamate receptor 3 (Rattus norvegicus, UniProt P31422); assay: Displacement of [3H][…] from rat mGluR3 expressed in CHO cells by SPA; type: cell-based; outline: as §3
Chain of Metabotropic glutamate receptor 3 (P31422 whole entry): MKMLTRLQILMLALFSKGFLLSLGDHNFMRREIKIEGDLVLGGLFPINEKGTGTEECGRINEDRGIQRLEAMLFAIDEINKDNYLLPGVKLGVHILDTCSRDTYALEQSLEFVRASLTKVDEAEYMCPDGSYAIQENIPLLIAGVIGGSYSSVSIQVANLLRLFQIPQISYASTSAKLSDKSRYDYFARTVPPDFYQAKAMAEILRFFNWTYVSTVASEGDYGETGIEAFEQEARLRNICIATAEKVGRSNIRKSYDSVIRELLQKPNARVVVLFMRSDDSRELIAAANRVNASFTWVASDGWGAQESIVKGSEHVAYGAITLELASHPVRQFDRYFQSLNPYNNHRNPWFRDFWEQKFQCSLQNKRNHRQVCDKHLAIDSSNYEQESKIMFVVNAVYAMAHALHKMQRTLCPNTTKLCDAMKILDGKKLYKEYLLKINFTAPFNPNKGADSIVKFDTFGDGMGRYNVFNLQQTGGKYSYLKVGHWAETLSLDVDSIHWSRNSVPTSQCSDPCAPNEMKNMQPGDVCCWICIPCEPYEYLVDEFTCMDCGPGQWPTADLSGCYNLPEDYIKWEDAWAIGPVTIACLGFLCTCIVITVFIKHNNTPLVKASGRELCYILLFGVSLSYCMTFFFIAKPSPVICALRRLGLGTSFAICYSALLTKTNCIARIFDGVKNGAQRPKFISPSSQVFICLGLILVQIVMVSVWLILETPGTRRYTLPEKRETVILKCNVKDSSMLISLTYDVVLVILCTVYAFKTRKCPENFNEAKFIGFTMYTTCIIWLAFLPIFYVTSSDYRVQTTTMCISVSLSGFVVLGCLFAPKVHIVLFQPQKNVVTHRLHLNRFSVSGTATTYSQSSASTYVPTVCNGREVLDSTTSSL

[13] = target: T2, Glutamate receptor ionotropic, kainate 4 (Rattus norvegicus, UniProt Q01812); assay: Binding affinity to rat cloned KA1 receptor
T2 sequence (Q01812 whole entry): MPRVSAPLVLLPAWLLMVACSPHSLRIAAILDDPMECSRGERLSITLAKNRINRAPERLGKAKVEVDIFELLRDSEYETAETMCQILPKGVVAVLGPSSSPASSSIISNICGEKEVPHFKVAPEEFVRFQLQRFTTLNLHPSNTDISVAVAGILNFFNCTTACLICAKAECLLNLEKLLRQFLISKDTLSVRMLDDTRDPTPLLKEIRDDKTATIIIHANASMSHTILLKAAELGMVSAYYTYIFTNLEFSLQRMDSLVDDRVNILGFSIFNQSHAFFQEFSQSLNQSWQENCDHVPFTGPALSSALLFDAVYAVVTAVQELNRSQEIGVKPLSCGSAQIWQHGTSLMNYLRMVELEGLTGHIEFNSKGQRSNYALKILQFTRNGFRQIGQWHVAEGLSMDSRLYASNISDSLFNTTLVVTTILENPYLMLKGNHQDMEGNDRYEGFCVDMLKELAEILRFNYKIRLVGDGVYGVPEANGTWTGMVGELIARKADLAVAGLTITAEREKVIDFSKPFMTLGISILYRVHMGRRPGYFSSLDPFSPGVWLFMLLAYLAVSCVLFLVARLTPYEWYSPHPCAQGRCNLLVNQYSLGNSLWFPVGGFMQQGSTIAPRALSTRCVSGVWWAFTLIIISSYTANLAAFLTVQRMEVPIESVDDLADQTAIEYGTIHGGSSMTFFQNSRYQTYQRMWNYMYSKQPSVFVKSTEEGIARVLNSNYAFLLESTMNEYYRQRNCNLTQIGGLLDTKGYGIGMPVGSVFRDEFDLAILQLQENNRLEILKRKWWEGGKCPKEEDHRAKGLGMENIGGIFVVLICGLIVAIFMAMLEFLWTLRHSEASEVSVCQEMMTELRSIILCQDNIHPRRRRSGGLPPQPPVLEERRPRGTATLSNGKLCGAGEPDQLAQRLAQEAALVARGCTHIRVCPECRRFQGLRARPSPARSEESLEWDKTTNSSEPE

Row | Structure (SMILES) | Ki (Glutamate NMDA receptor) | IC50 [1] | IC50 [2] | pIC50 [2] | Ki ([5]; read-out: Ki) | Ki ([8]; read-out: Ki) | other results
1 | N[C@@H](C[C@@H](COCc1ccccc1)C(=O)O)C(=O)O | 26 µM | > 100 µM | 12 µM | 4.93 | – | – | –
2 | O=C(O)CC(CC(=O)C(=O)O)C(=O)O (racemic) | – | – | – | – | – | – | kcat (Escherichia coli [3]): 1.1%; Km (Escherichia coli [4]): 30100 µM
3 | CNC(=O)CC[C@H](C[C@H](N)C(=O)O)C(=O)O | > 100 µM | 32 µM | 29 µM | 4.54 | 0.00381 µM | 0.123 µM | EC50 [6]: > 100 µM; pIC50 [1]: 4.51; EC50 [7]: > 100 µM; Ki ([8]; read-out: pKi (converted)): 0.12 µM; Ki [9]: > 1000 µM; EC50 [10]: > 100 µM; EC50 [11]: > 100 µM; Ki [12]: > 1000 µM
4 | COC(=O)CC(CC(=O)C(=O)O)C(=O)O (racemic) | – | – | – | – | – | – | kcat (Escherichia coli [3]): 41%; Km (Escherichia coli [4]): 1800 µM
5 | N[C@@H](C[C@@H](CO)C(=O)O)C(=O)O | 15 µM | 44 µM | 0.24 µM | 6.62 | – | – | pIC50 [1]: 4.35
6 | NC(=O)CC[C@H](C[C@H](N)C(=O)O)C(=O)O | > 100 µM | 25 µM | 16 µM | 4.8 | 0.00745 µM | 9.66 µM | EC50 [6]: > 100 µM; pIC50 [1]: 4.6; EC50 [7]: > 100 µM; Ki [9]: > 1000 µM; EC50 [10]: > 100 µM; EC50 [11]: > 100 µM; Ki [12]: > 1000 µM
7 | N[C@@H](C[C@@H](CCC(=O)O)C(=O)O)C(=O)O | 52 µM | > 100 µM | > 100 µM | – | – | – | –
8 | O=C(O)C(=O)CC(CO)C(=O)O (racemic) | – | – | – | – | – | – | kcat (Escherichia coli [3]): 1.6%; Km (Escherichia coli [4]): 4700 µM
9 | N[C@@H](C[C@@H](CC(=O)O)C(=O)O)C(=O)O | > 100 µM | > 100 µM | 39 µM | 4.41 | – | – | –
10 | O=C(O)C(=O)CC(COCc1ccccc1)C(=O)O (racemic) | – | – | – | – | – | – | kcat (Escherichia coli [3]): 11%; Km (Escherichia coli [4]): 90 µM
11 | CCNC(=O)CC[C@H](C[C@H](N)C(=O)O)C(=O)O | > 100 µM | 74 µM | 41 µM | 4.39 | 0.641 µM | 10.6 µM | EC50 [6]: > 100 µM; pIC50 [1]: 4.13; EC50 [7]: > 100 µM; Ki ([8]; read-out: pKi (converted)): 10.2 µM; Ki [9]: > 1000 µM; EC50 [10]: > 100 µM; EC50 [11]: > 100 µM; Ki [12]: > 1000 µM
12 | C/C(=C\C=C\[C@@H](C)C(=O)O)[C@H]1CN[C@H](C(=O)O)[C@H]1CC(=O)O [DOMORIC ACID] | – | – | – | – | 0.00111 µM | 0.00604 µM | Ki ([5]; read-out: pKi (converted)): 0.00107 µM; Ki [13]: 0.04 µM; Ki ([8]; read-out: pKi (converted)): 0.00575 µM
13 | COC(=O)CCC(CC(=O)C(=O)O)C(=O)O (racemic) | – | – | – | – | – | – | kcat (Escherichia coli [3]): 33.6%; Km (Escherichia coli [4]): 610 µM
14 | C=C(C)[C@H]1CN[C@H](C(=O)O)[C@H]1CC(=O)O [KAINIC ACID] | – | – | – | – | – | – | Ki [13]: 0.0047 µM
15 | N[C@@H](Cn1oc(=O)[nH]c1=O)C(=O)O [QUISQUALATE] | – | – | – | – | 0.171 µM | – | –
16 | C[C@H](C[C@H](N)C(=O)O)C(=O)O [2S,4R-4-METHYLGLUTAMATE] | – | – | – | – | – | 0.017 µM | –
17 | N[C@@H](C[C@@H](CCC(=O)NCc1ccccc1)C(=O)O)C(=O)O | 72 µM | > 100 µM | > 100 µM | – | 0.138 µM | > 100 µM | –
18 | COC(=O)CC[C@H](C[C@H](N)C(=O)O)C(=O)O | > 100 µM | 31 µM | 7.9 µM | 5.1 | 0.0428 µM | 6.67 µM | Ki ([5]; read-out: pKi (converted)): 0.0417 µM; EC50 [6]: > 100 µM; pIC50 [1]: 4.51; EC50 [7]: > 100 µM; Ki ([8]; read-out: pKi (converted)): 6.17 µM; Ki [9]: > 1000 µM; EC50 [10]: > 100 µM; EC50 [11]: > 100 µM; Ki [12]: > 1000 µM
